# The full list was thinned out, with hits kept by preference.
# CHOP inh: CHOP inhibition in unfolded protein response | 220,000 tested, 3.8% active | CHO-K1 CHOP-promoter luciferase, tunicamycin-induced, 15-18 h | inhibition, % at 10 µM;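 active = compounds that reduced the stress-induced luciferase reporter signal by more than about 70% of percent inhibition, limit read from the data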;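 also: 0% = tunicamycin plus vehicle and 100% = wells without tunicamycin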
# UPR XBP1 act: activators of adaptive arm of unfolded protein response (XBP1); CHO-XBP1 luciferase reporter, IRE1-XBP1 UPR activation, luminescence; percent of tunicamycin response, DMSO as zero; activation, % at 20 µM; 330,000 tested, 0.33% active; AID 463104;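 active = versus positive control, 20 µM dose yields 30% or more activation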;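 also: 100% = tunicamycin at 10 µg/mL and 0% = DMSO only wells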
#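 Material: CHO-XBP1 cells stably carrying IRE1-XBP1-driven luciferase reporter / Amount: 1000 cells per well / Compound: 20 µM, 1% DMSO / Times: 6 h treatment, 37 °C / Detection: luciferase luminescence / Measure: % activation of reporter signal versus tunicamycin and DMSO controls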
# CHOP UPR activ: activators of apoptotic arm of unfolded protein response (CHOP). CHO-CHOP luciferase reporter, UPR activation, luminescence; percent of tunicamycin response over DMSO baseline. activation, % at 10 µM. 330,000 tested, 0.34% active. AID 449763;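 active = at 10 µM dose, activation of 40% or more, normalized to positive control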;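 also: 100% = tunicamycin at 10 µg/mL and 0% = DMSO alone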
#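 Evaluation: % reporter activation, DMSO baseline versus tunicamycin full activation; System: CHO-CHOP luciferase reporter cell line; Input: 500 cells/well; Incubation: 6 h compound treatment, 37 °C; Measured by: Steady-Glo luciferase luminescence; Dosing: one dose, 10 µM in 0.5% DMSO; Buffer or medium: F12 medium, 10% FBS; Benchmarks: positive tunicamycin 10 µg/mL, negative DMSO alone.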
# NOD2-RIPK2 inh: blocks binding of human NOD2 to RIPK2; O43353; CHO BLA complementation NOD2-RIPK2, CCF4 ratio; inhibition, % at 4.98 µM; 360,000 tested, 0.38% active; in the data active = inhibition above about 21%;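 also: 0% = vehicle only and 100% = reference blocker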
# TLR4 MyD88 comp: inhibitors of human TLR4-MyD88 binding; O00206+Q99836; HeLa CL3-4 TLR4/MyD88 BLA complementation, FRET ratio; inhibition, % at 8.4 µM; 200,000 tested, 0.18% active; AID 861; in the data active = inhibition above about 25%;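 also: 0% = vehicle and 100% = reference inhibitor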
# TLR9-MyD88 block: TLR9-MyD88 interaction inhibition; CHO BLA complementation TLR9-MyD88, CCF4 FRET ratio; inhibition, % at 4.98 µM; 340,000 tested, 0.21% active;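 active = inhibition above the mean over all tested compounds plus 3 SD, cut at about 21% in these data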;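 also: 0% = DMSO only wells and 100% = clavulanate BLA inhibitor control wells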
# Target sequence (Q99836 whole entry, looked up): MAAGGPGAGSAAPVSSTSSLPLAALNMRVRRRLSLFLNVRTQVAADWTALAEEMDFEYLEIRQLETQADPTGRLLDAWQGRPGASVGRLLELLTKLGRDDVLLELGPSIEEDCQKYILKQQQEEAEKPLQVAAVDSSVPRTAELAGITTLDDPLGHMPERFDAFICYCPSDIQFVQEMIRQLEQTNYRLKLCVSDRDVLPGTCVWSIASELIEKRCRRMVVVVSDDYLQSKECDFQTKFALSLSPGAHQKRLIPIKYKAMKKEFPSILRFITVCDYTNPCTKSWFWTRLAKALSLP
# Target sequence (Q9NR96 whole entry, looked up): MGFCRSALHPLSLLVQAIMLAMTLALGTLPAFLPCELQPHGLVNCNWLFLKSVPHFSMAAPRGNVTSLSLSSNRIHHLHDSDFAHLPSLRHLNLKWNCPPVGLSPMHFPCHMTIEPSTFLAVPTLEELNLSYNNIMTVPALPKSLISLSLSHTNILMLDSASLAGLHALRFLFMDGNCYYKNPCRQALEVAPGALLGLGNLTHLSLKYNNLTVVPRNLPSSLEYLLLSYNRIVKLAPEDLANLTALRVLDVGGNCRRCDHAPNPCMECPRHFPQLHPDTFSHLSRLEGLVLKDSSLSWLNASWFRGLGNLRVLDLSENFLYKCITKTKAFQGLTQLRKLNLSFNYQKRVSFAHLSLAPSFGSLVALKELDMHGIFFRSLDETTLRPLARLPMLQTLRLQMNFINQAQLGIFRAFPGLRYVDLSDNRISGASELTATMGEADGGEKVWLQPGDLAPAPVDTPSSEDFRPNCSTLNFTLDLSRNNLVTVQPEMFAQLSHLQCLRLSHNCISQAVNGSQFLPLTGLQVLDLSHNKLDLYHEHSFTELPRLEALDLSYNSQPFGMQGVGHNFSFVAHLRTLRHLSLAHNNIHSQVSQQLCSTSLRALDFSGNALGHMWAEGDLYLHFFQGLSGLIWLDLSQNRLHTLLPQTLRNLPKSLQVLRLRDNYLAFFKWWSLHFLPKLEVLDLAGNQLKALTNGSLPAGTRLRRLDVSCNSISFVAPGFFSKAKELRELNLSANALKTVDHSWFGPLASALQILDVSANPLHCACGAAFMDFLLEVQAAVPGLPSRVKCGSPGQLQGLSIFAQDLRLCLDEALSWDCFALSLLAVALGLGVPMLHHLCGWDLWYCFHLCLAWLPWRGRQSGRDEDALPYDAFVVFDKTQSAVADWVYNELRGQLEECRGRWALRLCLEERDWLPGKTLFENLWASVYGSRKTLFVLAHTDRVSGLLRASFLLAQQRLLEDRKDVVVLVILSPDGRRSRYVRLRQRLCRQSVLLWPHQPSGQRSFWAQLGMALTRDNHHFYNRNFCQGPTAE
# Numbers without * were called inactive; nt = no result given.
SMILES,CHOP inh,UPR XBP1 act,CHOP UPR activ,NOD2-RIPK2 inh,TLR4 MyD88 comp,TLR9-MyD88 block
O=C(c1ccccc1F)N1CCN(c2cccc(C(F)(F)F)c2)CC1,73.7*,-1.0,0.5,-0.3,-13.2,6.2
Cc1ccc(/C=C/c2ccc(=O)n(Cc3ccc(F)cc3)n2)cc1,78.8*,-2.5,-1.2,1.8,14.6,-7.9
CC(C)COc1cccc(C(=O)Nc2ccc(S(=O)(=O)N3CCOCC3)cc2)c1,80.5*,5.9,-1.4,-1.4,0.6,-0.3
O=C(NC1=C(NC2CCS(=O)(=O)C2)C(=O)c2ccccc2C1=O)c1ccccc1 (stereo not drawn),102.3*,11.7,3.3,-1.4,7.1,-5.0
Cc1nc2ccc(C(C(F)(F)F)(C(F)(F)F)C(F)(F)F)cc2[nH]1,72.8*,-1.5,0.9,-11.3,6.5,3.4
COc1ccccc1NC(=O)CSc1nc(=O)n(Cc2ccncc2)c2c1CCCC2,nt,-2.6,7.5,-6.0,nt,2.7
COc1ccc(NC(=O)Nc2cccc3c2O[C@H](CN(C)C(=O)Nc2ccc4c(c2)OCO4)[C@@H](C)CN([C@H](C)CO)C3=O)cc1,nt,-4.3,2.3,6.2,nt,12.8
O=C(COC(=O)c1cc(=O)[nH]c2ccc(Br)cc12)c1ccccc1,69.9,1.9,-0.8,7.2,0.4,-5.1
CCOc1ccc(C(C)=O)cc1CSc1nnc(-c2cccs2)n1CC1CCCO1 (stereo not drawn),14.2,-2.9,-1.3,3.1,14.0,-2.3
Cc1cccc(C)c1OCCCCc1c(C)n[nH]c1C,86.1*,-1.1,1.4,-9.8,2.5,2.5
CCOc1ccc(NC(=O)Nc2nc3ccc(S(C)(=O)=O)cc3s2)cc1,nt,-6.6,8.3,-2.0,nt,-7.6
Cc1cc(C)c(N(C(=O)Cn2nnc3ccccc32)C(C(=O)NC(C)(C)C)c2ccsc2)c(C)c1 (stereo not drawn),49.3,-5.0,-0.6,4.3,-2.1,-6.0
COc1ccc(-c2c(C#N)c(N)nc(Sc3ccc(Cl)cc3)c2C#N)cc1,73.6*,3.6,-2.2,-9.3,nt,2.4
CCOC(=O)c1sc2nccc(N(C)C)c2c1N=CNOCc1ccccc1,75.1*,2.8,-0.2,-13.4,5.3,0.7
Cc1ccc(OCc2ccc(C(=O)Nc3nc4ccccc4n3Cc3ccccc3)o2)c([N+](=O)[O-])c1,87.9*,1.2,-0.8,-3.3,-9.9,-8.7
Cc1ccc(C(=O)N2CCCCC2C(=O)O)cc1S(=O)(=O)N1CCCCC1 (stereo not drawn),nt,-1.9,-2.1,-11.4,nt,-26.2
Cc1cc(S(=O)(=O)N2CCOCC2)ccc1OCC(=O)NCc1ccco1,nt,5.9,4.6,11.8,nt,2.3
Cc1cccc(NC(=O)c2nc[nH]c2C(=O)N[C@@H](C)C(=O)OC(C)(C)C)c1,85.9*,-5.4,1.5,-5.2,nt,6.4
O=C(/C=C/Nc1ccccc1Br)c1ccccn1,87.5*,-13.7,-11.0,1.5,0.6,-6.5
CCCc1cc(C(=O)Cc2ccc(C(=O)OCC)o2)c(O)cc1O,61.4,1.4,-1.6,-7.8,4.5,-1.9
CCC(C)(C)NC(=O)CN(Cc1ccc(OC)cc1)C(=O)CCC(=O)Nc1nccs1,nt,-3.8,0.6,-1.4,nt,-6.2
O=C(c1cc(C2CCCCN2C(=O)CCCc2ccccc2)on1)N1CCOCC1 (stereo not drawn),nt,nt,nt,-17.8,nt,nt
O=C1NCC(=O)N2C(c3ccccc3)c3[nH]c4ccccc4c3C[C@@H]12 (stereo partly drawn),nt,-5.5,1.2,-20.4,nt,-4.9
O=C(Nc1nc2c(s1)CCCC2)c1cc(-c2ccccc2)nc2ccccc12,80.8*,-4.3,2.7,-9.9,0.6,2.0
CCc1cc2c(=O)[nH]c(N3CCCC3)nc2s1,-6.9,2.6,8.5,-11.3,-13.2,-5.7
SMILES,CHOP inh,UPR XBP1 act,CHOP UPR activ,NOD2-RIPK2 inh,TLR4 MyD88 comp,TLR9-MyD88 block
CCOc1ccc(Nc2ncnc3c2cnn3-c2ccccc2)cc1,101.1*,3.3,6.9,6.8,16.6,12.7
COc1ccc(N2CCN(C(c3cccc(OC)c3OC)c3nnnn3C3CCCC3)CC2)cc1 (stereo not drawn),73.6*,1.5,0.9,3.4,9.3,-3.0
Cc1nc(SC(C)C(=O)NCC2CCCO2)c2cc(-c3ccccc3)sc2n1 (stereo not drawn),nt,0.4,1.1,5.0,nt,-5.3
NC(=O)c1cccc(S(=O)(=O)N2CCCCC2)c1,55.4,-1.2,-1.1,-2.5,-2.2,1.8
Cc1nn(Cc2ccc(Cl)c(Cl)c2)c(C)c1NC(=O)c1cc(-c2ccc3c(c2)OCO3)on1,66.9,12.5,-0.2,6.4,-8.3,-0.8
CCn1c(CCC(=O)N(C)CC(=O)Nc2cccc(F)c2)nc2cc(S(=O)(=O)N(C)C)ccc21,nt,0.1,0.6,2.9,nt,-19.1
Cc1ccc(S(=O)(=O)NC(=O)N2CCCC2)cc1,nt,nt,nt,-10.5,nt,-1.8
CSC1=NC(=O)/C(=C\c2cccc3ccccc23)S1,103.1*,1.0,1.4,-6.3,-7.6,1.1
COC(=O)c1ccccc1NC(=O)c1cccnc1,nt,-0.7,0.5,5.6,nt,-6.6
Cc1ccc(-c2noc(CSc3ccccc3)n2)cc1,62.1,-1.4,2.0,2.0,0.4,8.2
Cc1ccc(-c2cn3nc(C)c(C)nc3n2)cc1,81.3*,-4.6,-9.3,5.8,-8.6,12.2
CCOC(=O)c1c(C(F)(F)C(F)(F)C(F)(F)C(F)(F)F)n[nH]c1C,81.7*,-0.8,0.1,-1.7,4.3,-8.3
COc1ccc(-c2nc(CCl)cs2)cc1OC,-37.4,5.5,-2.6,-3.5,-12.9,2.8
CC1CCN(C(=O)C2CCN(S(=O)(=O)c3cccc4nonc34)CC2)CC1,15.4,-0.4,-1.6,-18.2,1.4,1.0
COc1ccc(CNC(=O)COC(=O)/C=C/c2cccc(Br)c2)cc1,15.6,-0.5,-0.3,2.9,7.0,9.5
CCCCCCOc1ccc(N2C(=O)CC(S/C(N)=N/N=C(\C)c3cccs3)C2=O)cc1 (stereo not drawn),87.8*,-0.5,-1.0,-22.9,-1.5,-8.5
Cc1cc(NC(=O)CCCN2C(=O)/C(=C\c3cccs3)SC2=S)no1,70.5*,5.1,1.4,11.0,-5.9,6.0
CC(=O)Nc1ccc(NC(=O)Cc2ccc(S(=O)(=O)N3CCCCC3)cc2)cc1,nt,-3.7,-0.2,-3.5,nt,-1.3
CC(=O)Nc1ccc(S(=O)(=O)NC(CSc2ccc(C(=O)O)cc2[N+](=O)[O-])C(=O)O)cc1 (stereo not drawn),nt,-2.5,0.3,-1.7,nt,1.9
O=S1(=O)CC(N2CCCC2)CN1Cc1cn(Cc2ccccc2)nn1 (stereo not drawn),nt,nt,nt,-5.7,nt,nt
Cc1ccc(Oc2ccc(-c3nc(N)nc(N)n3)cc2)cc1C,88.5*,-1.2,2.2,0.8,1.1,4.8
O=S(=O)(c1ccc2c(c1)OCCO2)N1CCC(n2nnc3cc(C(F)(F)F)ccc32)CC1,70.4*,1.7,1.8,-1.5,11.0,10.4

# Screening data deposited in PubChem by several laboratories.
